ChEMBL document CHEMBL1134594 (J Med Chem, 2001)
Where a SMILES comes first, the peptide text is derived from it. Bridges are numbered along the chain shown (N, C = ends).

Legend:
[1] = target: Adenylate cyclase (Rattus norvegicus) (UniProt D4A3N4+P26770+Q04400+P26769+Q03343+P40146+Q8CFM9+P21932); assay: Adenylate cyclase activity measured as percentage stimulation; assay type: protein assay; set-up: concentration or dose not given beside the values
Adenylate cyclase = assay: Adenylate cyclase activity measured as 50% inhibitory concentration; assay type: protein assay
Glucagon receptor = Glucagon receptor (Rattus norvegicus, UniProt P30082); assay: Glucagon receptor binding measured as 50% inhibitory concentration
Procedure, shortened: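 Membranes (50 µg protein) were taken from the livers of male Sprague Dawley rats (200-250 g), purified on a sucrose gradient. […] Nonspecific binding was defined with excess unlabeled peptide and subtracted. Run in triplicate, repeated twice.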

Sequence of Glucagon receptor (P30082 whole entry): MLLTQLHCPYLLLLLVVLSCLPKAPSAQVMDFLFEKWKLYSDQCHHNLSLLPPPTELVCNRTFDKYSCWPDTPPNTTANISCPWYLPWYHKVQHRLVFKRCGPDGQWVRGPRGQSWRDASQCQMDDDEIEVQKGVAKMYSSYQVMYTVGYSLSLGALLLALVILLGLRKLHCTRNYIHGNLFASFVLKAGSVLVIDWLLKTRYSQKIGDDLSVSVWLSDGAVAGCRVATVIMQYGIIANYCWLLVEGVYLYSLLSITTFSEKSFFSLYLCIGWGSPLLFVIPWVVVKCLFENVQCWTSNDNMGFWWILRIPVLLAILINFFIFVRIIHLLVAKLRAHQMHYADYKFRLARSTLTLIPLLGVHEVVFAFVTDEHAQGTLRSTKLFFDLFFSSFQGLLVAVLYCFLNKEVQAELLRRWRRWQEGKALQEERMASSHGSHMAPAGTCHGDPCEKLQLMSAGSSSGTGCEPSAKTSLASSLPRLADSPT

Row | Compound | Activity [1] [%] | EC50 (Adenylate cyclase) [nM] | IC50 (Glucagon receptor) [nM]
1 | CSCC[C@H](NC(=O)[C@H](CC(C)C)NC(=O)[C@H](Cc1c[nH]c2ccccc12)NC(=O)[C@H](CCC(N)=O)NC(=O)[C@@H](NC(=O)[C@H](Cc1ccccc1)NC(=O)[C@H](CC(=O)O)NC(=O)[C@H](CCC(N)=O)NC(=O)[C@H](C)NC(=O)[C@H](CCCN=C(N)N)NC(=O)[C@@H]1CCC(=O)NCCCC[C@H](NC(=O)[C@H](CCCCN)NC(=O)[C@H](CO)NC(=O)[C@H](Cc2ccc(O)cc2)NC(=O)[C@H](CC(=O)O)NC(=O)[C@H](CO)NC(=O)[C@@H](NC(=O)[C@H](Cc2ccccc2)NC(=O)[C@@H](NC(=O)CNC(=O)[C@H](CCC(N)=O)NC(=O)[C@H](CO)NC(=O)[C@@H](N)Cc2c[nH]cn2)[C@@H](C)O)[C@@H](C)O)C(=O)N[C@@H](CC(C)C)C(=O)N[C@@H](CC(=O)O)C(=O)N[C@@H](CO)C(=O)N1)C(C)C)C(=O)N[C@@H](CC(N)=O)C(=O)N[C@H](C(=O)O)[C@@H](C)O (H-HSQGTFTSDYSKKLDSERAQDFVQWLMNT-OH; lactam 13-17) | 85 | 6.3 | 1.7
2 | CSCC[C@H](NC(=O)[C@H](CC(C)C)NC(=O)[C@H](Cc1c[nH]c2ccccc12)NC(=O)[C@H](CCC(N)=O)NC(=O)[C@@H](NC(=O)[C@H](Cc1ccccc1)NC(=O)[C@H](CC(=O)O)NC(=O)[C@H](CCC(N)=O)NC(=O)[C@H](C)NC(=O)[C@H](CCCN=C(N)N)NC(=O)[C@H](CCCN=C(N)N)NC(=O)[C@H](CO)NC(=O)[C@H](CC(=O)O)NC(=O)[C@H](CC(C)C)NC(=O)[C@H](Cc1ccc(O)cc1)NC(=O)[C@H](CCCCN)NC(=O)[C@H](CO)NC(=O)[C@H](Cc1ccc(O)cc1)NC(=O)[C@@H]1CSSC[C@H](NC(=O)[C@H](CCC(N)=O)NC(=O)[C@H](CO)NC(=O)[C@@H](N)Cc2c[nH]cn2)C(=O)N[C@@H]([C@@H](C)O)C(=O)N[C@@H](Cc2ccccc2)C(=O)N[C@@H]([C@@H](C)O)C(=O)N[C@@H](CO)C(=O)N1)C(C)C)C(=O)N[C@@H](CC(N)=O)C(=O)N[C@H](C(=O)O)[C@@H](C)O (H-HSQCTFTSCYSKYLDSRRAQDFVQWLMNT-OH; disulfide 4-9) | 7.5 | 295 | 84.5
3 | CSCC[C@H](NC(=O)[C@H](CC(C)C)NC(=O)[C@H](Cc1c[nH]c2ccccc12)NC(=O)[C@H](CCC(N)=O)NC(=O)[C@@H](NC(=O)[C@H](Cc1ccccc1)NC(=O)[C@H](CC(=O)O)NC(=O)[C@H](CCC(N)=O)NC(=O)[C@H](C)NC(=O)[C@H](CCCN=C(N)N)NC(=O)[C@H](CCCN=C(N)N)NC(=O)[C@H](CO)NC(=O)[C@H](CC(=O)O)NC(=O)[C@H](CC(C)C)NC(=O)[C@H](Cc1ccc(O)cc1)NC(=O)[C@H](CCCCN)NC(=O)[C@H](CO)NC(=O)[C@H](Cc1ccc(O)cc1)NC(=O)[C@H](CC(=O)O)NC(=O)[C@H](CO)NC(=O)[C@H](CS)NC(=O)[C@H](Cc1ccccc1)NC(=O)[C@@H](NC(=O)CNC(=O)[C@H](CCC(N)=O)NC(=O)[C@H](CS)NC(=O)[C@@H](N)Cc1c[nH]cn1)[C@@H](C)O)C(C)C)C(=O)N[C@@H](CC(N)=O)C(=O)N[C@H](C(=O)O)[C@@H](C)O (H-HCQGTFCSDYSKYLDSRRAQDFVQWLMNT-OH) | – | – | 5.6
4 | CSCC[C@H](NC(=O)[C@H](CC(C)C)NC(=O)[C@H](Cc1c[nH]c2ccccc12)NC(=O)[C@H](CCC(N)=O)NC(=O)[C@@H](NC(=O)[C@H](Cc1ccccc1)NC(=O)[C@H](CC(=O)O)NC(=O)[C@H](CCC(N)=O)NC(=O)[C@H](C)NC(=O)[C@H](CCCN=C(N)N)NC(=O)[C@H](CCCN=C(N)N)NC(=O)[C@H](CO)NC(=O)[C@H](CC(=O)O)NC(=O)[C@H](CC(C)C)NC(=O)[C@@H]1CCC(=O)NCCCC[C@H](NC(=O)[C@H](CO)NC(=O)[C@@H](NC(=O)[C@H](Cc2ccccc2)NC(=O)[C@@H](NC(=O)CNC(=O)[C@H](CCC(N)=O)NC(=O)[C@H](CO)NC(=O)[C@@H](N)Cc2c[nH]cn2)[C@@H](C)O)[C@@H](C)O)C(=O)N[C@@H](Cc2ccc(O)cc2)C(=O)N[C@@H](CO)C(=O)N[C@@H](CCCCN)C(=O)N1)C(C)C)C(=O)N[C@@H](CC(N)=O)C(=O)N[C@H](C(=O)O)[C@@H](C)O (H-HSQGTFTSKYSKELDSRRAQDFVQWLMNT-OH; lactam 9-13) | 19 | 23 | 652
5 | CSCC[C@H](NC(=O)[C@H](CC(C)C)NC(=O)[C@H](Cc1c[nH]c2ccccc12)NC(=O)[C@H](CCC(N)=O)NC(=O)[C@@H](NC(=O)[C@H](Cc1ccccc1)NC(=O)[C@H](CC(=O)O)NC(=O)[C@H](CCC(N)=O)NC(=O)[C@H](C)NC(=O)[C@H](CCCNC(=N)N)NC(=O)[C@H](CCCNC(=N)N)NC(=O)[C@H](CO)NC(=O)[C@H](CC(=O)O)NC(=O)[C@H](CC(C)C)NC(=O)[C@H](Cc1ccc(O)cc1)NC(=O)[C@H](CCCCN)NC(=O)[C@@H]1CCC(=O)NCCCC[C@H](NC(=O)[C@H](Cc2ccccc2)NC(=O)[C@@H](NC(=O)CNC(=O)[C@H](CCC(N)=O)NC(=O)[C@H](CO)NC(=O)[C@@H](N)Cc2cnc[nH]2)[C@@H](C)O)C(=O)N[C@@H](CO)C(=O)N[C@@H](CC(=O)O)C(=O)N[C@@H](Cc2ccc(O)cc2)C(=O)N1)C(C)C)C(=O)N[C@@H](CC(N)=O)C(=O)N[C@H](C(=O)O)[C@@H](C)O (H-HSQGTFKSDYEKYLDSRRAQDFVQWLMNT-OH; lactam 7-11) | – | – | 13.6
6 | CSCC[C@H](NC(=O)[C@H](CC(C)C)NC(=O)[C@H](Cc1c[nH]c2ccccc12)NC(=O)[C@H](CCC(N)=O)NC(=O)[C@@H](NC(=O)[C@H](Cc1ccccc1)NC(=O)[C@H](CC(=O)O)NC(=O)[C@H](CCC(N)=O)NC(=O)[C@H](C)NC(=O)[C@H](CCCN=C(N)N)NC(=O)[C@H](CCCN=C(N)N)NC(=O)[C@H](CO)NC(=O)[C@H](CC(=O)O)NC(=O)[C@H](CC(C)C)NC(=O)[C@H](Cc1ccc(O)cc1)NC(=O)[C@H](CCCCN)NC(=O)[C@H](CO)NC(=O)[C@H](Cc1ccc(O)cc1)NC(=O)[C@H](CC(=O)O)NC(=O)[C@H](CO)NC(=O)[C@@H]1CSSC[C@H](NC(=O)[C@@H](N)Cc2c[nH]cn2)C(=O)N[C@@H](CCC(N)=O)C(=O)NCC(=O)N[C@@H]([C@@H](C)O)C(=O)N[C@@H](Cc2ccccc2)C(=O)N1)C(C)C)C(=O)N[C@@H](CC(N)=O)C(=O)N[C@H](C(=O)O)[C@@H](C)O (H-HCQGTFCSDYSKYLDSRRAQDFVQWLMNT-OH; disulfide 2-7) | 23 | 9200 | 101
7 | CSCC[C@H](NC(=O)[C@H](CC(C)C)NC(=O)[C@H](Cc1c[nH]c2ccccc12)NC(=O)[C@H](CCC(N)=O)NC(=O)[C@@H](NC(=O)[C@H](Cc1ccccc1)NC(=O)[C@H](CC(=O)O)NC(=O)[C@H](CCC(N)=O)NC(=O)[C@H](C)NC(=O)[C@H](CCCNC(=N)N)NC(=O)[C@H](CCCNC(=N)N)NC(=O)[C@H](CO)NC(=O)[C@H](CC(=O)O)NC(=O)[C@H](CC(C)C)NC(=O)[C@H](Cc1ccc(O)cc1)NC(=O)[C@H](CS)NC(=O)[C@H](CO)NC(=O)[C@H](Cc1ccc(O)cc1)NC(=O)[C@H](CC(=O)O)NC(=O)[C@H](CO)NC(=O)[C@H](CS)NC(=O)[C@H](Cc1ccccc1)NC(=O)[C@@H](NC(=O)CNC(=O)[C@H](CCC(N)=O)NC(=O)[C@H](CO)NC(=O)[C@@H](N)Cc1cnc[nH]1)[C@@H](C)O)C(C)C)C(=O)N[C@@H](CC(N)=O)C(=O)N[C@H](C(=O)O)[C@@H](C)O (H-HSQGTFCSDYSCYLDSRRAQDFVQWLMNT-OH) | – | – | 6.4
8 | CSCC[C@H](NC(=O)[C@H](CC(C)C)NC(=O)[C@H](Cc1c[nH]c2ccccc12)NC(=O)[C@H](CCC(N)=O)NC(=O)[C@@H](NC(=O)[C@H](Cc1ccccc1)NC(=O)[C@@H]1CCC(=O)NCCCC[C@H](NC(=O)[C@H](CO)NC(=O)[C@H](CC(=O)O)NC(=O)[C@H](CC(C)C)NC(=O)[C@H](Cc2ccc(O)cc2)NC(=O)[C@H](CCCCN)NC(=O)[C@H](CO)NC(=O)[C@H](Cc2ccc(O)cc2)NC(=O)[C@H](CC(=O)O)NC(=O)[C@H](CO)NC(=O)[C@@H](NC(=O)[C@H](Cc2ccccc2)NC(=O)[C@@H](NC(=O)CNC(=O)[C@H](CCC(N)=O)NC(=O)[C@H](CO)NC(=O)[C@@H](N)Cc2c[nH]cn2)[C@@H](C)O)[C@@H](C)O)C(=O)N[C@@H](CCCN=C(N)N)C(=O)N[C@@H](C)C(=O)N[C@@H](CCC(N)=O)C(=O)N1)C(C)C)C(=O)N[C@@H](CC(N)=O)C(=O)N[C@H](C(=O)O)[C@@H](C)O | 98 | 0.27 | 0.24
9 | CSCC[C@H](NC(=O)[C@H](CC(C)C)NC(=O)[C@H](Cc1c[nH]c2ccccc12)NC(=O)[C@H](CCC(N)=O)NC(=O)[C@@H](NC(=O)[C@H](Cc1ccccc1)NC(=O)[C@H](CC(=O)O)NC(=O)[C@H](CCC(N)=O)NC(=O)[C@H](C)NC(=O)[C@H](CCCN=C(N)N)NC(=O)[C@H](CCCN=C(N)N)NC(=O)[C@H](CO)NC(=O)[C@H](CC(=O)O)NC(=O)[C@H](CC(C)C)NC(=O)[C@H](Cc1ccc(O)cc1)NC(=O)[C@H](CCCCN)NC(=O)[C@@H]1CCC(=O)NCCCC[C@H](NC(=O)[C@H](Cc2ccccc2)NC(=O)[C@@H](NC(=O)CNC(=O)[C@H](CCC(N)=O)NC(=O)[C@H](CO)NC(=O)[C@@H](N)Cc2c[nH]cn2)[C@@H](C)O)C(=O)N[C@@H](CO)C(=O)N[C@@H](CC(=O)O)C(=O)N[C@@H](Cc2ccc(O)cc2)C(=O)N1)C(C)C)C(=O)N[C@@H](CC(N)=O)C(=O)N[C@H](C(=O)O)[C@@H](C)O (H-HSQGTFKSDYEKYLDSRRAQDFVQWLMNT-OH; lactam 7-11) | 17 | 47 | –
